{"source": "ChEMBL document CHEMBL4033798", "about": "“Discovery of Novel KRAS-PDEδ Inhibitors by Fragment-Based Drug Design” (J Med Chem, 2018)", "data": [{"test_system": "CAPAN-1", "test": "Induction of apoptosis in KRAS-dependent human Capan1 cells at 25 uM incubated for 48 hrs by Annexin-V FITC/propidium iodide staining-based flow cytometry (reference value: 3.51%)", "assay_type": "functional", "details": "not given", "procedure,_shortened": "(§1)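 Capan-1 cells were exposed to compound for 48 h, with 0.1% DMSO as the vehicle control. The read-out is the percentage of apoptotic cells. Compounds were tested at 10, 25 or 50 μM.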", "units": {"Activity": "%"}, "values": [{"smiles": "O=C1c2cc(F)ccc2N(CC2CC2)C(c2ccccc2F)N1C1CCN(CCCn2ccnc2-c2ccccc2)CC1", "note": "(stereo not drawn)", "Activity": 36.4}]}, {"test_system": "CAPAN-1", "test": "Antiproliferative activity against KRAS-dependent human Capan1 cells after 48 hrs by CCK8 assay", "details": "CAPAN-1, 48 h", "units": {"IC50": "µM"}, "values": [{"smiles": "O=C1c2ccc(Cl)cc2NC(c2ccccc2F)N1CCOc1ccc(-c2nc3ccccc3n2Cc2ccncc2)cc1", "note": "(stereo not drawn)", "IC50": "> 100"}, {"smiles": "O=C1c2ccccc2NC(c2ccccn2)N1c1ccc(OCCn2c(-c3ccccc3)nc3ccccc32)cc1", "note": "(stereo not drawn)", "IC50": "> 100"}, {"smiles": "O=C1c2cc(F)ccc2NC(c2ccccc2F)N1C1CCN(CCCn2ccnc2-c2ccccc2)CC1", "note": "(stereo not drawn)", "IC50": 33}, {"smiles": "COc1ccc2c(c1)NC(c1ccccc1F)N(C1CCN(CCCn3ccnc3-c3ccccc3)CC1)C2=O", "note": "(stereo not drawn)", "IC50": 82}, {"smiles": "O=C1c2ccc(F)cc2NC(c2ccccc2F)N1CCOc1ccc(-c2nc3ccccc3n2Cc2ccncc2)cc1", "note": "(stereo not drawn)", "IC50": "> 100"}, {"smiles": "O=C1c2cc(F)ccc2NC(c2ccccc2F)N1CCOc1ccc(-c2nc3ccccc3n2Cc2ccncc2)cc1", "note": "(stereo not drawn)", "IC50": "> 100"}, {"smiles": "COc1ccc2c(c1)C(=O)N(C1CCN(CCCn3ccnc3-c3ccccc3)CC1)C(c1ccccc1F)N2", "note": "(stereo not drawn)", "IC50": 74}, {"smiles": "Cc1ccc(-n2nc3c(=O)n(CCCC(=O)NCC(C)c4ccccc4)nc(C)c3c2C)cc1", "note": "(stereo not drawn)", "IC50": 48}, {"smiles": "Cc1nccn1CCOc1ccc(N2C(=O)c3ccccc3NC2c2ccccn2)cc1", "note": "(stereo not drawn)", "IC50": "> 100"}, {"smiles": "O=C1c2cc(F)ccc2N(CC2CCCC2)C(c2ccccc2F)N1C1CCN(CCCn2ccnc2-c2ccccc2)CC1", "note": "(stereo not drawn)", "IC50": 12.4}, {"smiles": "O=C1c2ccccc2NC(c2ccccc2F)N1CCOc1ccc(-c2nc3ccccc3n2Cc2ccncc2)cc1", "note": "(stereo not drawn)", "IC50": "> 100"}, {"smiles": "Cc1nccn1CCOc1ccc(N2C(=O)c3ccccc3NC2c2ccccc2F)cc1", "note": "(stereo not drawn)", "IC50": "> 100"}, {"smiles": "Cc1ccc2c(c1)C(=O)N(CCOc1ccc(-c3nc4ccccc4n3Cc3ccncc3)cc1)C(c1ccccc1F)N2", "note": "(stereo not drawn)", "IC50": "> 100"}, {"smiles": "Cc1ccc2c(c1)C(=O)N(C1CCN(CCCn3ccnc3-c3ccccc3)CC1)C(c1ccccc1F)N2", "note": "(stereo not drawn)", "IC50": 42}, {"smiles": "O=C1c2cc(F)ccc2N(CC2CCCCC2)C(c2ccccc2F)N1C1CCN(CCCn2ccnc2-c2ccccc2)CC1", "note": "(stereo not drawn)", "IC50": 54.6}, {"smiles": "O=C1c2ccccc2NC(c2ccccn2)N1c1ccc(OCCn2ccnc2)cc1", "note": "(stereo not drawn)", "IC50": "> 100"}, {"smiles": "O=C1c2ccc(F)cc2NC(c2ccccc2F)N1C1CCN(CCCn2ccnc2-c2ccccc2)CC1", "note": "(stereo not drawn)", "IC50": 35}, {"smiles": "CN1c2ccc(F)cc2C(=O)N(C2CCN(CCCn3ccnc3-c3ccccc3)CC2)C1c1ccccc1F", "note": "(stereo not drawn)", "IC50": 47}, {"smiles": "Cc1ccc2c(c1)NC(c1ccccc1F)N(C1CCN(CCCn3ccnc3-c3ccccc3)CC1)C2=O", "note": "(stereo not drawn)", "IC50": 78}, {"smiles": "O=C1c2cc(Cl)ccc2NC(c2ccccc2F)N1CCOc1ccc(-c2nc3ccccc3n2Cc2ccncc2)cc1", "note": "(stereo not drawn)", "IC50": "> 100"}, {"smiles": "COc1ccc2c(c1)NC(c1ccccc1F)N(CCOc1ccc(-c3nc4ccccc4n3Cc3ccncc3)cc1)C2=O", "note": "(stereo not drawn)", "IC50": "> 100"}, {"smiles": "O=C1c2cc(F)ccc2N(CC2CC2)C(c2ccccc2F)N1C1CCN(CCCn2ccnc2-c2ccccc2)CC1", "note": "(stereo not drawn)", "IC50": 8.8}, {"smiles": "O=C1c2ccccc2NC(c2ccccc2F)N1c1ccc(OCCn2ccnc2)cc1", "note": "(stereo not drawn)", "IC50": "> 100"}, {"smiles": "O=C1c2cc(F)ccc2N(CC2CCC2)C(c2ccccc2F)N1C1CCN(CCCn2ccnc2-c2ccccc2)CC1", "note": "(stereo not drawn)", "IC50": 11.6}, {"smiles": "O=C1c2ccccc2NC(c2ccccc2F)N1C1CCN(CCCn2ccnc2-c2ccccc2)CC1", "note": "(stereo not drawn)", "IC50": 34}, {"smiles": "Cc1nc2ccccc2n1CCOc1ccc(N2C(=O)c3ccccc3NC2c2ccccc2F)cc1", "note": "(stereo not drawn)", "IC50": "> 100"}, {"smiles": "O=C1c2ccccc2NC(c2ccccn2)N1c1ccc(OCCn2ccnc2-c2ccccc2)cc1", "note": "(stereo not drawn)", "IC50": 52}, {"smiles": "O=C1c2ccccc2NC(c2ccccc2F)N1c1ccc(OCCn2ccnc2-c2ccccc2)cc1", "note": "(stereo not drawn)", "IC50": "> 100"}, {"smiles": "O=C1c2ccccc2NC(c2ccccc2F)N1c1ccc(OCCn2c(-c3ccccc3)nc3ccccc32)cc1", "note": "(stereo not drawn)", "IC50": "> 100"}]}, {"test_system": "CAPAN-1", "test": "Induction of apoptosis in KRAS-dependent human Capan1 cells after 48 hrs by Annexin-V FITC/propidium iodide staining-based flow cytometry", "assay_type": "functional, cell-based", "details": "not given", "procedure,_shortened": "as §1", "values": [{"smiles": "O=C1c2cc(F)ccc2N(CC2CC2)C(c2ccccc2F)N1C1CCN(CCCn2ccnc2-c2ccccc2)CC1", "note": "(stereo not drawn)", "Activity": "Dose-dependent effect"}]}, {"test_system": "CAPAN-1", "test": "Induction of apoptosis in KRAS-dependent human Capan1 cells at 50 uM incubated for 48 hrs by Annexin-V FITC/propidium iodide staining-based flow cytometry (reference value: 3.51%)", "assay_type": "functional", "details": "not given", "procedure,_shortened": "as §1", "units": {"Activity": "%"}, "values": [{"smiles": "Cc1ccc(-n2nc3c(=O)n(CCCC(=O)NCC(C)c4ccccc4)nc(C)c3c2C)cc1", "note": "(stereo not drawn)", "Activity": 20.5}]}, {"test_system": "CAPAN-1", "test": "Induction of apoptosis in KRAS-dependent human Capan1 cells at 10 uM incubated for 48 hrs by Annexin-V FITC/propidium iodide staining-based flow cytometry (reference value: 3.51%)", "assay_type": "functional", "details": "not given", "procedure,_shortened": "as §1", "units": {"Activity": "%"}, "values": [{"smiles": "O=C1c2cc(F)ccc2N(CC2CC2)C(c2ccccc2F)N1C1CCN(CCCn2ccnc2-c2ccccc2)CC1", "note": "(stereo not drawn)", "Activity": 17.95}]}]}
